The test system of experiment [1] is Influenza A virus. Put plainly: Antiviral activity against Influenza A virus (A/Washington/29/2009(H1N1)) harboring neuraminidase H275Y mutant infected in MDCK cells from Mill Hill assessed as inhibition of viral replication after 3 days by microscopic analysis using crystal violet stain. In kind it is functional.
For experiment [2], the system named is Influenza A virus. Description: Antiviral activity against adamantane-susceptible zanamivir-, oseltamivir-resistant Influenza A virus (A/Santiago/5248/2008(H1N1)) harboring neuraminidase D198E mutant infected in MDCK cells assessed as inhibition of viral replication after 3 days by microscopic analysis using crystal violet stain. It is filed as functional, organism-based.

The subject of experiment [3] is Influenza A virus. Put plainly: Antiviral activity against oseltamivir-susceptible zanamivir-, adamantane-resistant Influenza A virus (A/Luhansk/18/2008(H1N1)) harboring neuraminidase H274Y mutant and M2 G34E mutant infected in MDCK cells assessed as inhibition of viral replication after 3 days by microscopic analysis using crystal violet stain. It is filed as functional, organism-based.

For experiment [4], the system named is Influenza A virus. Description: Antiviral activity against oseltamivir-susceptible zanamivir-, adamantane-resistant Influenza A virus (A/Bethesda/956/2006(H3N2)) harboring neuraminidase R292K mutant and M2 S31N mutant infected in MDCK cells assessed as inhibition of viral replication after 3 days by microscopic analysis using crystal violet stain. In kind it is functional, organism-based.

For experiment [5], the system named is Influenza A virus. Description: Antiviral activity against adamantane-resistant zanamivir-,oseltamivir-susceptible Influenza A virus (A/Massachusetts/03/2009(H3N2)) harboring M2 S31N mutant infected in MDCK cells assessed as inhibition of viral replication after 3 days by microscopic analysis using crystal violet stain. It is filed as functional, organism-based. The gist of the method: (§1)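 Confluent MDCK-ATCC monolayers infected with virus diluted to give 15–45 plaques/well. Adsorption 1 h at 37°C without drug, then washed. Overlaid with 0.8% agarose in MEM containing drug plus TPCK-trypsin: 3 μg/ml for seasonal viruses, 2 μg/ml for 2009 A(H1N1). Incubated 3 days at 37°C, 5% CO2. Ethanol-fixed, crystal violet-stained, plaques counted. EC50 by curve fit; duplicates on three occasions, mean ± SD.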

The nature of experiment [6]: Antiviral activity against adamantane-, oseltamivir-, zanamivir-resistant Influenza B virus (B/Illinois/03/2008) harboring neuraminidase E119A mutant infected in MDCK cells assessed as inhibition of viral replication after 3 days by microscopic analysis using crystal violet stain. It is filed as functional, cell-based. The gist of the method:
as §1

Experiment [7] concerns Influenza B virus. Put plainly: Antiviral activity against oseltamivir-susceptible zanamivir-, adamantane-resistant Influenza B virus (B/Michigan/20/2005) harboring neuraminidase H274Y mutant infected in MDCK cells assessed as inhibition of viral replication after 3 days by microscopic analysis using crystal violet stain. In kind it is functional, cell-based.
The test system of experiment [8] is Influenza A virus. Description: Antiviral activity against adamantane-resistant zanamivir-,oseltamivir-susceptible Influenza A virus (A/pdm/Mexico/4604/2009 (H1N1)) harboring M2 V28I, S31N mutant infected in MDCK cells assessed as inhibition of viral replication after 3 days by microscopic analysis using crystal violet stain. In kind it is functional, organism-based, Influenza A virus (A/Mexico/4604/2009(H1N1)).

Experiment [9] deals with Influenza A virus. Description: Antiviral activity against adamantane-resistant zanamivir-,oseltamivir-susceptible Influenza A virus (A/pdm/California/05/2009 (H1N1)) harboring M2 V28I, S31N mutant infected in MDCK cells assessed as inhibition of viral replication after 3 days by microscopic analysis using crystal violet stain. In kind it is functional, organism-based, Influenza A virus (A/California/05/2009(H1N1)).

For experiment [10], the system named is Influenza B virus. Description: microbe, parasite or virus in culture. As to conditions: B/Memphis/20/96, MDCK, 72 h.
Experiment [11] has as its system Influenza B virus. Description: microbe, parasite or virus in culture. As to conditions: (B/Rochester/01/2001), MDCK, 72 h.

The term EC50 denotes the midpoint of the concentration-response curve. Take `NC(=O)c1nc(F)cnc1O` [FAVIPIRAVIR]: the log10FFU in the experiment on Influenza A virus [1] is 6.32. Also, the EC50 with Influenza A virus [2] was found to be 4.7 µM; with Influenza A virus [3] it was 2.93 µM; in the experiment with Influenza A virus [4] it was 1.21 µM; in the experiment with Influenza A virus [5], 4.2 µM; in [6], 3 µM; with Influenza B virus [7], 5.03 µM. Also, the EC50 came out at 1.21 µM in the experiment on Influenza A virus [8], 0.83 µM in the experiment on Influenza A virus [9], 1.21 µM with Influenza B virus [10] and 1.4 µM with Influenza B virus [11].

Values taken from ChEMBL document CHEMBL1671691 (Antimicrob Agents Chemother, 2010).
